Results from ChEMBL document CHEMBL1141288, “Antimalarial and antituberculous poly-O-acylated jatrophane diterpenoids from Pedilanthus tithymaloides” (J Nat Prod, 2007).
pIC50: −log10 of the molar value. Values after ≈ are worked out from the molar mass of the structure shown. Active and inactive are the calls of the source. The calls are words filed in the database; no cut-off is given here.

Tests used:
[1] = system: Candida albicans; experiment: Antifungal activity against Candida albicans ATCC 90028 at 50 ug/mL by tetrazolium/formazan assay; format: functional, organism-based
Method in brief: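 Candida albicans ATCC 90028 tested with a tetrazolium/formazan assay. Compounds were run at 50 µg/mL. Amphotericin B served as the positive control and DMSO as the negative control.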

[2] = system: Mycobacterium tuberculosis; experiment: Antitubercular activity against Mycobacterium tuberculosis H37Ra by alamar blue microplate assay; format: functional
[3] = system: Plasmodium falciparum; experiment: Antimalarial activity against Plasmodium falciparum K1 by microculture radioisotope assay; format: functional, organism-based
Method in brief: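 The P. falciparum K1 strain is multidrug-resistant and was kept in continuous culture. In vitro activity was measured by the microculture radioisotope technique.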

[4] = system: Plasmodium falciparum; experiment: Antimalarial activity against Plasmodium falciparum K1 at 10 ug/mL by microculture radioisotope assay; format: functional, organism-based
[5] = system: Candida albicans; experiment: Antifungal activity against Candida albicans ATCC 90028 by tetrazolium/formazan assay; format: functional, organism-based

CC(=O)O/C1=C(\C)[C@@H](O)[C@H]2[C@@H](OC(=O)c3ccccc3)[C@@H](C)[C@H](OC(C)=O)[C@]2(OC(C)=O)[C@H](OC(C)=O)/C(C)=C/CC(C)(C)[C@@H](OC(C)=O)[C@H]1OC(C)=O
Activity [1]: inactive
MIC [2]: 50 µg/mL (≈ 65.9 µM)
pIC50 [3]: 5.24

NNC(=O)c1ccncc1 [ISONIAZID]
MIC [2]: 0.1 µg/mL (≈ 0.729 µM)

CC(=O)O[C@H]1C[C@@H](OC(=O)c2ccccc2)/C(C)=C\[C@H]2[C@@H](OC(=O)c3ccccc3)[C@@H](C)[C@H](O)[C@]2(OC(C)=O)[C@H](O)[C@@](C)(O)/C=C/C1(C)C
Activity [1]: inactive
MIC [2]: 12.5 µg/mL (≈ 18.4 µM)
pIC50 [3]: 5.23

C[C@H]1[C@@H](O)O[C@@H]2O[C@@]3(C)CC[C@H]4[C@H](C)CC[C@@H]1[C@@]24OO3 [ARTENIMOL]
pIC50 [3]: 8.44

CC(=O)O[C@H]1C[C@@H](O)/C(C)=C\[C@H]2[C@@H](OC(=O)c3ccccc3)[C@@H](C)[C@H](O)[C@]2(OC(C)=O)[C@H](O)[C@@](C)(O)/C=C/C1(C)C
Activity [4]: inactive
Activity [1]: inactive
MIC [2]: 100 µg/mL (≈ 174 µM)

CC(=O)O[C@@H]1/C(C)=C/CC(C)(C)[C@@H](OC(C)=O)[C@@H](OC(C)=O)C(=O)/C(C)=C\[C@H]2[C@@H](OC(=O)c3ccccc3)[C@@H](C)[C@H](OC(C)=O)[C@]12OC(C)=O
MIC [2]: 50 µg/mL (≈ 71.6 µM)
pIC50 [3]: 5.40

C[C@@H]1[C@H](O)[C@@H](C)/C=C/C=C/C=C/C=C/C=C/C=C/C=C/[C@H](O[C@@H]2O[C@H](C)[C@@H](O)[C@H](N)[C@@H]2O)C[C@@H]2O[C@](O)(C[C@@H](O)C[C@@H](O)[C@H](O)CC[C@@H](O)C[C@@H](O)CC(=O)O[C@H]1C)C[C@H](O)[C@H]2C(=O)O (stereo in doubt) [AMPHOTERICIN B]
IC50 [5]: 0.068 µg/mL (≈ 0.0736 µM)

NC[C@H]1O[C@H](O[C@H]2[C@H](O)[C@@H](O[C@H]3O[C@H](CO)[C@@H](O)[C@H](N)[C@H]3O)[C@H](N)C[C@@H]2N)[C@H](O)[C@@H](O)[C@@H]1O [KANAMYCIN]
MIC [2]: 2.5 µg/mL (≈ 5.16 µM)

CC(=O)O/C1=C(\C)[C@@H](O)[C@H]2[C@@H](OC(=O)c3ccccc3)[C@@H](C)[C@H](O)[C@]2(OC(C)=O)[C@H](OC(C)=O)/C(C)=C/CC(C)(C)[C@@H](OC(C)=O)[C@H]1OC(C)=O
MIC [2]: 100 µg/mL (≈ 140 µM)
pIC50 [3]: 5.22
